In ChEMBL document CHEMBL1152636, “Synthesis and biological evaluation of 14-(aminoalkyl-aminomethyl)aromathecins as topoisomerase I inhibitors: investigating the hypothesis of shared structure-activity relationships” (2009):
Calls of active or inactive are those of the source. The calls are words filed in the database; no cut-off is given here.

Columns and labels:
[1] = target: T1, DNA topoisomerase 1 (Homo sapiens) (UniProt P11387); assay: Inhibition of human DNA topoisomerase 1 assessed as induction of enzyme-dependent DNA cleavage relative to 1 uM camptothecin
T1 sequence (whole entry): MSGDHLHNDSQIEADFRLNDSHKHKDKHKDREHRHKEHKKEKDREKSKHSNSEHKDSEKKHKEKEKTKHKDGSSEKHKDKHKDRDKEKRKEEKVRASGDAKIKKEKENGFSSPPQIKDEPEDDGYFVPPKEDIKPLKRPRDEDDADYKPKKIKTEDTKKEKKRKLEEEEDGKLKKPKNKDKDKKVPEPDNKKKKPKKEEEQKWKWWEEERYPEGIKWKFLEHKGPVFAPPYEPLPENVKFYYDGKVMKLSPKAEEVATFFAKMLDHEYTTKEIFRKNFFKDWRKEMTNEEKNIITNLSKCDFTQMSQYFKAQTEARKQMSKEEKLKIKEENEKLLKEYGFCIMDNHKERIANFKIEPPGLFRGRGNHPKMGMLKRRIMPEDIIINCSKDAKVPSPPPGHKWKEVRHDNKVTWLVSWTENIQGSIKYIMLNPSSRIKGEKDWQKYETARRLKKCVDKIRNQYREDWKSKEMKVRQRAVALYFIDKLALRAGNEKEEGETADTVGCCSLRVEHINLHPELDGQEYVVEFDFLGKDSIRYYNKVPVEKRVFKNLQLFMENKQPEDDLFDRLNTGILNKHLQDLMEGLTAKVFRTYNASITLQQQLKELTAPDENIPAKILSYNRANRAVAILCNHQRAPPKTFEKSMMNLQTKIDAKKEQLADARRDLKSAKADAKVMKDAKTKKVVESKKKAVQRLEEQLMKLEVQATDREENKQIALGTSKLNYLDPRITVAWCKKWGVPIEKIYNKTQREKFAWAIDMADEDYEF

[2] = test system: OVCAR-3; assay: Cytotoxicity against human OVCAR-3 cells; assay type: functional
Summary of the method: (§1)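 NCI ~60 human tumor cell line screen; after a single-dose pass at 10−5 M, selected compounds run at five concentrations from 10−8 to 10−4 M; GI50 reported per cell line.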

[3] = test system: HOP-62; assay: Cytotoxicity against human HOP62 cells; assay type: functional; summary of the method: as §1
[4] = test system: UACC-62; assay: Cytotoxicity against human UACC62 cells; assay type: functional; summary of the method: as §1
[5] = test system: DU-145; assay: Cytotoxicity against human DU145 cells; assay type: functional; summary of the method: as §1
[6] = test system: HCT-116; assay: Cytotoxicity against human HCT116 cells; assay type: functional; summary of the method: as §1
[7] = test system: SF-539; assay: Cytotoxicity against human SF539 cells; assay type: functional; summary of the method: as §1
[8] = test system: MDA-MB-435; assay: Cytotoxicity against human MDA-MB-435 cells; assay type: functional; summary of the method: as §1
[9] = test system: SN12C; assay: Cytotoxicity against human SN12C cells; assay type: functional; summary of the method: as §1
[10] = Induction of cell growth in human NCI60 cell sat 10 uM; assay type: functional

Row | Structure (SMILES) | inhibition [1] | GI50 [2] [nM] | GI50 [3] [nM] | GI50 [4] [nM] | GI50 [5] [nM] | GI50 [6] [nM] | GI50 [7] [nM] | GI50 [8] [nM] | GI50 [9] [nM] | Activity [10] [%]
1 | NCCCCCCCNCc1c2c(nc3ccccc13)-c1cc3ccccc3c(=O)n1C2 | 50% |  |  |  |  |  |  |  |  | 
2 | NCCCCNCc1c2c(nc3ccccc13)-c1cc3ccccc3c(=O)n1C2 | 75% |  |  |  |  |  |  |  |  | 
3 | NCCCNCc1c2c(nc3ccccc13)-c1cc3ccccc3c(=O)n1C2 | 50% | 1400 | 9800 | 4800 | 1100 | 1500 | 4900 | 6800 | 2100 | 
4 | COc1cc2c3c(n(C)c(=O)c2cc1OC)-c1cc2c(cc1C3=O)OCO2 |  |  | 1300 | 4200 | 37000 | 35000 | 41000 | 96000 | 68000 | 
5 | NCCCCCCCCCNCc1c2c(nc3ccccc13)-c1cc3ccccc3c(=O)n1C2 | 25% |  |  |  |  |  |  |  |  | 
6 | Cl.NCCCCCCCCCCNCc1c2c(nc3ccccc13)-c1cc3ccccc3c(=O)n1C2 | inactive |  |  |  |  |  |  |  |  | 30
7 | NCCCCCCNCc1c2c(nc3ccccc13)-c1cc3ccccc3c(=O)n1C2 | 50% | 1400 | 1200 | 2000 | 330 | 630 | 740 | 1500 | 510 | 
8 | CC[C@@]1(O)C(=O)OCc2c1cc1n(c2=O)Cc2cc3ccccc3nc2-1 [CAMPTOTHECIN] |  |  | 10 | 10 | 10 | 30 | 10 | 40 | 20 | 
9 | COc1cc2c3c(n(CCCNCCO)c(=O)c2cc1OC)-c1cc2c(cc1C3=O)OCO2 [LMP-744] | Active | 500 | 20 | 30 | < 10 | 100 | 40 | 790 | < 10 | 
10 | NCCNCc1c2c(nc3ccccc13)-c1cc3ccccc3c(=O)n1C2 | 75% | 1700 | 1400 | 12600 | 1400 | 1500 | 8300 | 11000 | 1500 | 
11 | NCCCCCCCCNCc1c2c(nc3ccccc13)-c1cc3ccccc3c(=O)n1C2 | 25% | 2500 | 2800 | 1800 | 1100 | 1800 | 1900 | 3100 | 1800 | 
12 | NCCCCCCCCCCCNCc1c2c(nc3ccccc13)-c1cc3ccccc3c(=O)n1C2 | inactive |  |  |  |  |  |  |  |  | 
13 | O=c1c2ccccc2cc2n1Cc1cc3ccccc3nc1-2 [ROSETTACIN] |  |  |  |  | > 100000 |  |  |  | > 100000 | 
14 | NCCCCCCCCCCCCNCc1c2c(nc3ccccc13)-c1cc3ccccc3c(=O)n1C2 | inactive | 1900 | 6500 | 1900 | 2000 | 2000 | 1800 | 1700 | 2500 | 
15 | NCCCCCNCc1c2c(nc3ccccc13)-c1cc3ccccc3c(=O)n1C2 | 25% | 8100 | 2600 | 1900 | 1100 | 3200 | 7200 | 12600 | 3200 | 
